Key:
Rattus norvegicus = organism: Rattus norvegicus; test: Selectivity ratio of Ki of Wistar rat dopamine D1-like receptor to Ki for Wistar rat dopamine D2-like receptor
[1] = Displacement of [3H]SCH23390 from dopamine D1-like receptor in Wistar rat striatal membrane after 1 hr by scintillation counting; format: cell membranes, Striatum
Method in brief: (§1)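 Striatal membranes from female Wistar rats, 100 µg/mL, in Tris-ions buffer pH 7.4 (120 mM NaCl, 2 mM CaCl2, 5 mM KCl, 1 mM MgCl2, 0.1% ascorbic acid). Incubated 1 h at 23 °C with 0.25 nM [3H]-SCH23390 and competitor 10^-10 to 10^-4 M. Non-specific binding with 30 µM SK&F38393. Filtration, then scintillation counting. Ki from KD 0.36 nM. Mean ± SEM of 3–6 experiments.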

[2] = Displacement of [3H]raclopride from dopamine D2-like receptor in Wistar rat striatal membrane after 1 hr by scintillation counting; format: cell membranes, Striatum
Method in brief: as §1, with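 “200” for “100”, “0.5” for “0.25”, “[3H]-raclopride” for “[3H]-SCH23390”, “50” for “30”, “apomorphine.” for “SK&F38393.”, “1.25” for “0.36”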

SMILES | Ratio Ki (Rattus norvegicus) | Ki [1] [nM] | pKi [1] | Ki [2] [nM] | pKi [2]
CN1CCc2cc(Cl)c(O)cc2C1Cc1ccccc1Br (stereo not given) | 3.6 | 65 | 7.21 | 18 | 7.76
CN1CCc2cc(Cl)c(O)cc2C1Cc1ccc(Cl)cc1Cl (stereo not given) | 0.9 | 241 | 6.71 | 269 | 6.64
Oc1cc2c(cc1Cl)CCNC2Cc1ccc(Cl)cc1Cl (stereo not given) | 1.7 | 183 | 6.74 | 107 | 7
COc1cc2c(cc1Cl)CCN(C)C2Cc1ccc(Cl)cc1Cl (stereo not given) | 2.5 | 15100 | 4.84 | 6130 | 5.23

The remaining lines, values ahead:

Ratio Ki (Rattus norvegicus) | Ki [1] [nM] | pKi [1] | Ki [2] [nM] | pKi [2] | SMILES
2.4 | 110 | 7.06 | 46 | 7.39 | Oc1cc2c(cc1Cl)CCNC2Cc1ccccc1Br (stereo not given)
6.2 | 1530 | 5.83 | 245 | 6.63 | COc1cc2c(cc1Cl)CCNC2Cc1ccccc1Br (stereo not given)
1 | 1320 | 5.89 | 1340 | 5.9 | COc1cc2c(cc1Cl)CCN(C)C2Cc1ccccc1Br (stereo not given)
3.4 | 11300 | 5.01 | 3300 | 5.51 | COc1cc2c(cc1Cl)CCNC2Cc1ccc(Cl)cc1Cl (stereo not given)

— ChEMBL document CHEMBL1155291, “Structure-activity relationship of dopaminergic halogenated 1-benzyl-tetrahydroisoquinoline derivatives” (Eur J Med Chem, 2009)
